HCT116 PTEN-null: PTEN-deleted cell growth suppression; HCT116 PTEN-null viability, CellTiter-Glo, 60 h; hits give low values; viability, % at 10 µM; actives 1.2% (n = 140,000); AID 827;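 active = viability at or below a set limit, 4 SD under the median of all tested compounds, cut at about 3.7% in these data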;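 also: PTEN knockout HCT116 line with beta catenin targeted HCT116 as companion control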
HUVEC prolif 384: human endothelial cell proliferation inhibition. viability, % at 10 µM (by protocol). actives 1.1% (n = 86,000). HUVEC proliferation, CellTiter-Glo luminescence, 72 h; hits give low values. AID 648;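 active = viability at or below 30%; inactive = viability above 30%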
H69AR inhibit: blocks growth of human H69AR lung tumor cells; viability, % at 10 µM; actives 6% (n = 85,000); H69AR lung tumor viability, ATP luminescence, 72 h; hits give low values; AID 598;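 active = viability at or below 40%; inactive = viability above 40%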;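 also: multidrug resistant small cell line overexpressing MRP-1 efflux transporter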
Fibroblast inh: blocks proliferation of human lung fibroblasts. viability, % at 10 µM. AID 719. LL 47 human lung fibroblast viability, ATP luminescence; hits give low values. actives 1.1% (n = 85,000);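 active = viability at or below 50% in the single dose screen; inactive = viability above 50%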;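 also: compound exposure lasted 72 h before the ATP readout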
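Material: Human LL 47 lung fibroblast cells | Input: 1,150 cells/well | Buffer or medium: IMEM plus 15% FBS | Compound dosing: 0.1% DMSO in all compound wells | Times: Overnight cell rest, 72 h compound treatment at 37 °C | Signal: CellTiter-Glo luminescence measuring cellular ATP | Measure: % viability versus median cells-only luminescence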
bCat KO growth: beta-catenin-lacking colon tumor cell growth suppression; HCT116 beta-catenin knockout viability, CellTiter-Glo, 60 h; hits give low values; viability, % at 10 µM; actives 1.5% (n = 140,000); AID 818;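 active = viability at or under a set limit, the compound median less 4 SD, cut at about 6% in these data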
Large screens that a line does not name were inactive. Many of the other results were omitted from the sample, so hits are more common in it than they were.

O=C(c1ccc(Cl)cc1)c1oc2ccccc2c1CS(=O)c1ccccc1 (configuration not stated)	none (no result: HUVEC prolif 384, H69AR inhibit, Fibroblast inh)
N#Cc1cnn(-c2ncnc3sc(-c4ccccc4)cc23)c1N	H69AR inhibit 36.0
COc1ccc(N(C(=O)C(C)C)S(=O)(=O)c2cccs2)cc1	H69AR inhibit 17
O=C(COC(=O)CNC(=O)c1ccccc1)Nc1nc(-c2ccccc2)cs1	none (no result: HUVEC prolif 384, H69AR inhibit, Fibroblast inh)
Cc1ccccc1CS(=O)(=O)c1cnc2ccccc2n1	H69AR inhibit 16
CCCS(=O)(=O)C(=C(Nc1ccccc1)Nc1ccccc1)S(=O)(=O)CCC	H69AR inhibit 30
Cc1ccc2c(c1)c1c3n2CCCN(Cc2ccccc2)C3CCC1 (configuration not stated)	H69AR inhibit 36.4
Cc1ccc(-c2nc(N)sc2CC(=O)OCC(=O)NCC2CCCO2)cc1 (configuration not stated)	none (no result: HUVEC prolif 384, H69AR inhibit, Fibroblast inh)
CC1(C)Cc2c(c(N3CCOCC3)nc3snc(NC(=O)c4ccccc4)c23)CO1	H69AR inhibit 37
COc1ccc(N/N=C(\C#N)C(N)=O)cc1	none (no result: HUVEC prolif 384, H69AR inhibit, Fibroblast inh)
COc1cccc(C2=CC(c3cccc(OC)c3OC)n3nnnc3N2)c1 (configuration not stated)	none (no result: HUVEC prolif 384, H69AR inhibit, Fibroblast inh)
Cc1c(/C=N/NC(=O)C(NC(=O)c2ccc3c(c2)OCO3)C(C)C)c2ccccc2n1C (configuration not stated)	none (no result: HUVEC prolif 384, H69AR inhibit, Fibroblast inh)
CCOC(=O)Cc1csc(NC(=O)c2ccc3c(c2)OCO3)n1	none
CCNC(=S)Nc1cc(OCC)c(NC(=O)c2cccs2)cc1OCC	none (no result: HUVEC prolif 384, H69AR inhibit, Fibroblast inh)
COc1cc2c(cc1OC)C(C(=O)Nc1ccc3c(c1)OCCO3)C(c1cccnc1)N(C)C2=O (configuration not stated)	none
Cc1nc(Nc2nc(CSc3nc4ccccc4[nH]3)cc(=O)[nH]2)nc2ccccc12	HCT116 PTEN-null 3.7, bCat KO growth 3.6 (no result: HUVEC prolif 384, H69AR inhibit, Fibroblast inh)
Cc1cc(C)c(C(CC(=O)c2cccs2)C(C#N)C#N)c(C)c1 (configuration not stated)	none (no result: HUVEC prolif 384, H69AR inhibit, Fibroblast inh)
O=C(OCn1ncc(Cl)c(Cl)c1=O)c1ccc(F)cc1	HCT116 PTEN-null 0.5, bCat KO growth 0.8 (no result: HUVEC prolif 384, H69AR inhibit, Fibroblast inh)
Oc1ccc(Br)cc1-c1cc(-c2ccccc2)n[nH]1	HUVEC prolif 384 26.7, H69AR inhibit 6.3
COc1ccccc1N(CC(=O)Nc1cc(C)on1)S(=O)(=O)c1cccs1	none (no result: HCT116 PTEN-null, bCat KO growth)
CC(C)(C)c1ccc(O)c(/C=N\O)c1	H69AR inhibit 25
COCCNC(=O)c1cc(-c2ccccc2OC)on1	H69AR inhibit 36
O=C(c1ccc(Cn2cc(Br)cn2)cc1)N1CCN(c2ccccc2)CC1	H69AR inhibit 8.8
Cc1ccc(Cn2c(=N)n(CC(O)COc3ccccc3)c3ccccc32)cc1 (configuration not stated)	HCT116 PTEN-null 0.5, HUVEC prolif 384 2.7, H69AR inhibit -0.1, Fibroblast inh 22, bCat KO growth 0.5
COc1ccc(C2=CC(c3ccc(OC)c(OC)c3)n3nnnc3N2)c(OC)c1 (configuration not stated)	H69AR inhibit 28.0
COCCOC(=O)c1[nH]c2c(c1C)C(=O)CC(c1ccc(N(C)C)cc1)C2 (configuration not stated)	none
Cc1cc(NC(=O)CCCS(=O)(=O)c2nc(-c3cccs3)cc(C(F)(F)F)n2)no1	HCT116 PTEN-null 3.3 (no result: HUVEC prolif 384, H69AR inhibit, Fibroblast inh)
FC(F)(F)c1ccc(N=Cc2sc(N3CCOCC3)nc2-c2ccccc2)cc1	none (no result: HUVEC prolif 384, H69AR inhibit, Fibroblast inh)
Cc1c(C(=O)Nc2ccc(F)cc2)oc2ccc(S(=O)(=O)N3CCC4(CC3)OCCO4)cc12	H69AR inhibit 32.8
CC1CC(C)(C)NC(=S)N1CCCC(=O)N1CCN(c2ccc(F)cc2)CC1 (configuration not stated)	none (no result: HUVEC prolif 384, H69AR inhibit, Fibroblast inh)
COc1ccc2c(c1)c(=O)oc1cc(OCC(=O)NC3CCCCC3)ccc12	H69AR inhibit 19
Cc1cccc(N(C)C(=O)c2cc3cc4ccc(C)cc4nc3o2)c1	H69AR inhibit 19
O=C1NC(=S)N(C(=O)c2ccc(F)cc2)/C1=C/c1ccccc1	HCT116 PTEN-null 1.7 (no result: HUVEC prolif 384, H69AR inhibit, Fibroblast inh)
N#CC1=C(N)Oc2cc(N)ccc2C1C1CCCCC1 (configuration not stated)	H69AR inhibit 24
COc1cccc(C(=O)N/N=C(/CCC(=O)O)c2ccccc2)c1	none (no result: HUVEC prolif 384, H69AR inhibit, Fibroblast inh)
Cc1ccc(C2NC(=S)NC3=C2C(=O)CC(C)(C)C3)cc1 (configuration not stated)	none (no result: HUVEC prolif 384, H69AR inhibit, Fibroblast inh)

High-throughput results deposited in PubChem by SRMLSC.
